Assays:
[1] = biological target: Melanocyte-stimulating hormone receptor (Homo sapiens, UniProt Q01726); assay: Activity at human MC1R by cAMP accumulation in SaoS2 cells; assay type: functional, cell-based, SAOS-2
Melanocortin receptor 4 [2] = biological target: T1, Melanocortin receptor 4 (Homo sapiens, UniProt P32245); assay: Activity at human MC4R by cAMP accumulation in SaoS2 cells; assay type: functional, cell-based, SAOS-2
[3] = biological target: Melanocortin receptor (M1 and M4) (Homo sapiens, UniProt P32245+Q01726); assay: Selectivity for human MC4R over MC1R; assay type: functional
Melanocortin receptor 4 [4] = biological target: T1, Melanocortin receptor 4; assay: Displacement of [125I]NDP-alpha-MSH from human cloned MC4R expressed in HEK293 cells; assay type: cell-based
In short: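 Binding affinity was measured by displacement of radiolabelled [125I]NDP-alpha-MSH ([Nle4, D-Phe7]-alpha-MSH) from recombinant human MC4R expressed in HEK-293 cells.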

T1 sequence (P32245 whole entry): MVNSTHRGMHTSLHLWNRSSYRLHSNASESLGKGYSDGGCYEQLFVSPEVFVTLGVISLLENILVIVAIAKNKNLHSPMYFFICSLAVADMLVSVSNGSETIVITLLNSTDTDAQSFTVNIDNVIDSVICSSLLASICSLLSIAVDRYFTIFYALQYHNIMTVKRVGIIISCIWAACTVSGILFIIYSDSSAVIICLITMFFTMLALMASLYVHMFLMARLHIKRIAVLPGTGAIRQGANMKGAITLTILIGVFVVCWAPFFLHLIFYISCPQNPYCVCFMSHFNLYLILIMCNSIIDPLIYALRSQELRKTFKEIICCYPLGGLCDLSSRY
Melanocyte-stimulating hormone receptor, sequence (Q01726 whole entry): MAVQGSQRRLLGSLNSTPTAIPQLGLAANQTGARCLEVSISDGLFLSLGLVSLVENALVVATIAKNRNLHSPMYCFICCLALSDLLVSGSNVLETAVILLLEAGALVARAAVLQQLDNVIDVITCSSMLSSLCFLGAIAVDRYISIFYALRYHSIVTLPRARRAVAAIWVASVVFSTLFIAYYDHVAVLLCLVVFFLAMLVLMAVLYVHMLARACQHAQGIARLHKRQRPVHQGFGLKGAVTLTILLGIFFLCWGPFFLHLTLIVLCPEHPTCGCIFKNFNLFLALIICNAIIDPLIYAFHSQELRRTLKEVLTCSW

| Structure (SMILES) | EC50 [1] | EC50 (Melanocortin receptor 4 [2]) | EC50 ratio (MC1R/MC4R) [3] | Ki (Melanocortin receptor 4 [4]) |
| --- | --- | --- | --- | --- |
| N=C(N)NCCC[C@@H]1NC(=O)[C@H](Cc2ccccc2)NC(=O)[C@H](Cc2cnc[nH]2)NC(=O)CCCCCCCNC(=O)[C@H](Cc2c[nH]c3ccccc23)NC1=O | 5.1 µM | 9.59 µM | 0.53 | 4.42 µM |
| NC(N)=NCCC[C@@H]1NC(=O)[C@@H](Cc2ccccc2)NC(=O)[C@H](Cc2cnc[nH]2)NC(=O)CCCCCCCNC(=O)[C@H](Cc2c[nH]c3ccccc23)NC1=O | 0.0774 µM | 0.0164 µM | 4.7 | 0.319 µM |
| N=C(N)NCCC[C@@H]1NC(=O)[C@@H](Cc2ccccc2)NC(=O)[C@H](Cc2c[nH]cn2)NC(=O)CCCCCNC(=O)[C@H](Cc2c[nH]c3ccccc23)NC1=O | 1.3 µM | 3.12 µM | 0.42 | 0.67 µM |

Further compounds by falling EC50 [1], results first:

| EC50 [1] | EC50 (Melanocortin receptor 4 [2]) | EC50 ratio (MC1R/MC4R) [3] | Ki (Melanocortin receptor 4 [4]) | Structure (SMILES) |
| --- | --- | --- | --- | --- |
| 3.3 µM | 10.1 µM | 0.33 | – | N=C(N)NCCC[C@@H]1NC(=O)[C@@H](Cc2ccccc2)NC(=O)[C@H](Cc2c[nH]cn2)NC(=O)CCCCNC(=O)[C@H](Cc2c[nH]c3ccccc23)NC1=O |
| 0.27 µM | 1.58 µM | 0.17 | 5.78 µM | NC(N)=NCCC[C@@H]1NC(=O)[C@@H](Cc2ccccc2)NC(=O)[C@H](Cc2cnc[nH]2)NC(=O)CCCNC(=O)[C@H](Cc2c[nH]c3ccccc23)NC1=O |
| 0.067 µM | 0.0154 µM | 4.3 | 0.244 µM | N=C(N)NCCC[C@@H]1NC(=O)[C@@H](Cc2ccccc2)NC(=O)[C@H](Cc2c[nH]cn2)NC(=O)CCCCCCNC(=O)[C@H](Cc2c[nH]c3ccccc23)NC1=O |
